PMC6028884 (Clinical Pharmacokinetics, 2017)
Entries after “also recorded” stand apart in the source; their conditions may differ.

Experiments:
[1] = cited from earlier work
[2] = Population pharmacokinetic analysis; format: in vivo, human
[3] = system: cytochrome P450 (CYP) 3A; conditions: in vitro; cited from earlier work
[4] = format: in vivo, human
How it was run: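 Used a two-compartment population PK model with first-order absorption and elimination, fitted by nonlinear mixed-effects modelling. Data were LC-MS plasma concentrations from healthy subjects and RA patients given 1–48 mg immediate-release oral doses. Simulations ran 200 replicates using demographics of RA patients from two phase IIb trials.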

[5] = strong CYP3A inhibitor ketoconazole; cited from earlier work
[6] = system: rheumatoid arthritis; conditions: phase IIb studies, 12 weeks; cited from earlier work
[7] = system: CYP2D6; conditions: in vitro; cited from earlier work
[8] = immediate-release formulation, compared with fasting conditions; cited from earlier work
[9] = system: plasma protein; conditions: cited from earlier work
[10] = cited from earlier work; remark: listed apart in the source
[11] = Population analysis, point estimate (%RSE), final model
[12] = matched on sex and creatinine clearance
[13] = steady state, matching on other covariates

Compound: O=C(Nc1nc2cccc(-c3ccc(CN4CCS(=O)(=O)CC4)cc3)n2n1)C1CC1 [filgotinib]
- oral clearance in subjects with RA compared with healthy subjects [1]: lower

Compound: C[C@@H]1CCN(C(=O)CC#N)C[C@@H]1N(C)c1ncnc2[nH]ccc12 [tofacitinib]
- oral clearance in subjects with RA compared with healthy subjects [1]: lower

Compound: CC[C@@H]1CN(C(=O)NCC(F)(F)F)C[C@@H]1c1cnc2cnc3[nH]ccc3n12 [upadacitinib, Upadacitinib]
- linearity of pharmacokinetics with respect to dose ([2]; 1-48 mg immediate-release doses): dose-proportional; also recorded: did not deviate significantly from linearity; also recorded: did not significantly deviate from linearity
- ALAG1 ([2]; Bootstrap analysis, mean): 0.48 h
- Additive residual error SD ([2]; Bootstrap analysis, mean): 0.17 ng/mL
- Exponent for the effect of body weight on Vc/F (θ5) ([2]; Bootstrap analysis, mean): 0.50
- Ka ([2]; Bootstrap analysis, mean): 20.1 h⁻¹
- Proportional residual error SD ([2]; Bootstrap analysis, mean): 31%
- Q/F ([2]; Bootstrap analysis, mean): 3.24 L/h
- Ratio of CL/F in RA patients compared with healthy subjects (θ1) ([2]; Bootstrap analysis, mean): 0.76
- Ratio of CL/F in females compared with males (θ2) ([2]; Bootstrap analysis, mean): 0.86
- Ratio of Vc/F in females compared with males (θ4) ([2]; Bootstrap analysis, mean): 0.75
- Vc/F ([2]; Bootstrap analysis, mean): 145 L
- Vp/F ([2]; Bootstrap analysis, mean): 65.4 L
- ωIOV2 on ALAG1 (phase II study visits only) ([2]; Bootstrap analysis, mean): 0.079
- CL/F ([2]; Bootstrap analysis, mean (188 successful runs out of 200)): 39.8 L/h
- ALAG1 ([2]; Bootstrap analysis, median): 0.48 h
- Additive residual error SD ([2]; Bootstrap analysis, median): 0.17 ng/mL
- Exponent for the effect of body weight on Vc/F (θ5) ([2]; Bootstrap analysis, median): 0.50
- Ka ([2]; Bootstrap analysis, median): 12.2 h⁻¹
- Proportional residual error SD ([2]; Bootstrap analysis, median): 31%
- Q/F ([2]; Bootstrap analysis, median): 3.23 L/h
- Ratio of CL/F in RA patients compared with healthy subjects (θ1) ([2]; Bootstrap analysis, median): 0.76
- Ratio of CL/F in females compared with males (θ2) ([2]; Bootstrap analysis, median): 0.86
- Ratio of Vc/F in females compared with males (θ4) ([2]; Bootstrap analysis, median): 0.75
- Vc/F ([2]; Bootstrap analysis, median): 145 L
- Vp/F ([2]; Bootstrap analysis, median): 64.6 L
- ωIOV2 on ALAG1 (phase II study visits only) ([2]; Bootstrap analysis, median): 0.079
- CL/F ([2]; Bootstrap analysis, median (188 successful runs out of 200)): 39.8 L/h
- ALAG1 [2, 11]: 0.48 (0.017) h
- Additive residual error SD [2, 11]: 0.18 (13) ng/mL
- Proportional residual error SD [2, 11]: 31 (13) %
- Q/F [2, 11]: 3.23 (2.5) L/h
- Ratio of CL/F in RA patients compared with healthy subjects (θ1) [2, 11]: 0.76 (2.9)
- Ratio of CL/F in females compared with males (θ2) [2, 11]: 0.86 (2.8)
- Ratio of Vc/F in females compared with males (θ4) [2, 11]: 0.75 (1.6)
- Vp/F [2, 11]: 64.3 (1.1) L
- ωIOV2 on ALAG1 (phase II study visits only) [2, 11]: 0.08 (1.5)
- Exponent for the effect of body weight on Vc/F (θ5) ([2]; Population analysis, point estimate (%RSE), final model, (BW/74 kg)^θ5): 0.50 (15.8)
- Vc/F ([2]; Population analysis, point estimate (%RSE), final model, reference male, 74 kg): 146 (2.2) L
- Ka ([2]; Population analysis, point estimate, final model): 12.3 h⁻¹
- correlation of clearance with body weight ([2]; in vivo): not correlated
- lower CL/F in females compared with males ([2]; in vivo): 14%
- effect of CYP2D6 phenotype on upadacitinib clearance ([2]; phenotype determined from pharmacogenetic analysis): not correlated; also recorded: not a statistically significant covariate
- absorption lag time (ALAG1), estimate (95% CI) ([2]; typical healthy male): 0.48 (0.47–0.49) h
- mean absorption time (calculated as 1/Ka), estimate (95% CI) ([2]; typical healthy male): 0.08 (0.04–0.12) h
- oral clearance (CL/F), population estimate (95% bootstrap CI) ([2]; typical healthy male, body weight 74 kg, creatinine clearance […]): 39.7 (37.8–41.5) L/h
- substrate status for CYP3A [3]: non-sensitive substrate
- AUC, body weight < 60 kg or > 100 kg compared with 60-100 kg [4, 12]: same
- higher Cmax, body weight < 60 kg compared with 60-100 kg [4, 12]: approximately 10%
- lower Cmax, body weight > 100 kg compared with 60-100 kg [4, 12]: approximately 10%
- higher Cmax in females compared with males ([4]; steady state): 26%
- higher upadacitinib AUC in females relative to males [4, 13]: 16%
- higher upadacitinib AUC in subjects with RA relative to healthy volunteers [4, 13]: 32%
- increase of upadacitinib exposures by ketoconazole [5]: approximately 75%
- safety profile [6]: acceptable safety profile
- contribution of CYP2D6 to metabolism [7]: potentially minor metabolic contribution; also recorded: minor contributor
- decrease of Cmax by food [8]: approximately 20%
- delay of time to Cmax (Tmax) by food [8]: approximately 2 h
- plasma protein binding [9]: < 50%
- upadacitinib dose eliminated unchanged in urine [10]: Approximately 20%
- accumulation in plasma ([10]; multiple twice-daily dosing): no accumulation
- dose proportionality of exposures ([10]; over the evaluated dose range): approximately dose proportional
- functional half-life ([10]; phase I studies, immediate-release capsules): approximately 4 h
- tolerability ([10]; single doses up to 48 mg and multiple twice-daily doses up to 24 mg, immediate-release capsules): well-tolerated
